Compound activity as filed in PubChem BioAssay.
NPY-Y2 antag = NPY-Y2 receptor antagonists, primary screen, cell-based; Neuropeptide Y receptor type 2 (Homo sapiens), P49146; NPY-Y2 expressing cells, antagonist mode; inhibition, % at 2.7 µM; hit rate 0.99% among 140,000; AID 793, 2007; in the data active = inhibition above about 17%;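 also: 0% = vehicle with agonist challenge and 100% = reference antagonist with challenge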
Target sequence (P49146 whole entry, looked up): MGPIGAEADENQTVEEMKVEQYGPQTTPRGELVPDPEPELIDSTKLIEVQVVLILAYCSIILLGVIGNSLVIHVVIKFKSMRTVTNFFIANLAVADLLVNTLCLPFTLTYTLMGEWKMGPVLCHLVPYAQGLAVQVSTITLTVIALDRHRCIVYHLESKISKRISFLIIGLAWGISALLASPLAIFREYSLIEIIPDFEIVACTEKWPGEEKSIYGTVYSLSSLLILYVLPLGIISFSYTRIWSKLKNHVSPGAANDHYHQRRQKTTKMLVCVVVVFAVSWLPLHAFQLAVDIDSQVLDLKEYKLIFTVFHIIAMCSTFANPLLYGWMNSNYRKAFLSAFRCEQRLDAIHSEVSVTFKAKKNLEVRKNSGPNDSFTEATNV
NPY1 pot ag = NPY-Y1 receptor potentiators or agonists, primary screen, cell-based | Neuropeptide Y receptor type 1 (Homo sapiens), P25929 | NPY-Y1 expressing cells, potentiator/agonist activation | activation, % at 3.6 µM | hit rate 0.37% among 220,000 | AID 1304, 2008; in the data active = activation above about 33%, passing the limit was not always enough;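 also: cells stimulated with NPY at EC10 then isoproterenol at EC100; 0% = low agonist plus stimulus and 100% = saturating agonist plus stimulus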
NPY-Y2 PAM-ag = NPY-Y2 potentiators or agonists, primary screen, cell-based | cells expressing NPY-Y2, potentiator/agonist read-out | activation, % at 3.6 µM | hit rate 0.45% among 220,000; in the data active = activation above about 27%;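 also: cells stimulated with NPY near EC25 plus isoproterenol at EC100; 0% = vehicle plus submaximal agonist and 100% = vehicle plus saturating agonist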
NPY Y1 blocker = NPY-Y1 receptor antagonists, primary screen, cell-based | Neuropeptide Y receptor type 1 (Homo sapiens), P25929 | HEK293-CNG Y1 cells, membrane potential fluorescence; NPY at EC95, then isoproterenol | inhibition, % at 3.6 µM | hit rate 1% among 200,000 | AID 1040, 2008;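 active = inhibition above the campaign mean inhibition of all tested compounds plus 3 SD, cut at about 20% in these data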;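 also: 0% = DMSO wells given NPY plus isoproterenol and 100% = isoproterenol alone without NPY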
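Test system – HEK293 Y1/CNG channel cell line · Also added – NPY agonist 25 nM, then isoproterenol 1 µM plus Ro 20-1724 25 µM · Compound dosing – one concentration, 3.6 µM, in 0.4% DMSO · Schedule – compound incubation 1 h at room temperature, readout 45 min post-stimulation · Technique – fluorescence, membrane potential probe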
The depositor's hits bear a star; nt = no result shown. Hits are enriched below; roughly 1.8% of the tested compounds scored in any of these assays.

SMILES | NPY-Y2 antag | NPY1 pot ag | NPY-Y2 PAM-ag | NPY Y1 blocker
COc1ccc(C)cc1NC(=O)c1c(C)nn(Cc2ccccc2)c1Cl | 21* | -24 | -19 | 20*
Cc1cc(N)n(C2CCN(C)CC2)n1 | -1 | 2 | 6 | 0
CC(Oc1ccc(-c2ccccc2)cc1)C(=O)O (stereo unspecified) | 5 | 2 | -28 | 25*
Cc1cc(C)n2nc(SC(C)C(=O)N3CCC4(CC3)OCCO4)nc2n1 (stereo unspecified) | 1 | 73* | 99* | -2
CC(C)[N+]12CCC(CC1)C(C(O)(c1ccccc1)c1ccccc1)C2 (stereo unspecified) | nt | 6 | -2 | nt
CN(C)c1ccc(P(=S)(N(C)C)N(C)C)cc1 | 5 | -9 | -17 | 2
Cc1cc(OC(=O)CCNC(=O)OC(C)(C)C)c2c3c(c(=O)oc2c1)CCC3 | -4 | -13 | 68* | 1
C[C@H]1O[C@@H](O[C@H]2[C@@H](O)C[C@H](O[C@H]3[C@@H](O)C[C@H](O[C@H]4CC[C@@]5(C)[C@H](CC[C@@H]6[C@@H]5CC[C@]5(C)[C@@H](C7=CC(=O)OC7)CC[C@]65O)C4)O[C@@H]3C)O[C@@H]2C)C[C@H](O)[C@@H]1O | 45* | -82 | -18 | 51*
CC1CCCC(C)N1/N=C/c1c[nH]c2ccc(Br)cc12 (stereo unspecified) | 2 | -1 | -6 | 10
CCN(CC)c1ccc(/C=C2/C(=O)NC(=O)N(CC3CCCO3)C2=O)cc1 (stereo unspecified) | -2 | -3 | -2 | -3
N=C(N)c1c(O)n(C2CCCCC2)c(=O)n(C2CCCCC2)c1=O | 0 | 30 | 31* | -8
N#Cc1cc(F)c(N2CCNCC2)cc1Cl | 2 | -18 | -13 | 2
CN[C@H]1C[C@H]2O[C@@](C)([C@H]1OC)n1c3ccccc3c3c4c(c5c6ccccc6n2c5c31)C(=O)NC4 | 30* | -57 | 16 | 54*
CC(C)n1c(=O)c(C=Nc2cccc([N+](=O)[O-])c2)c(O)n(CCc2ccccc2)c1=O | 4 | -10 | 7 | 1
CC1C(c2cccs2)=[N+]([O-])C(C)(C(=O)c2ccc(F)cc2)N1O (stereo unspecified) | 4 | 19 | 6 | 0
CCN(CC)P(=O)(NC(=O)C(Cl)(Cl)Cl)N(CC)CC.[Cl-].[Cl-].[Cl-].[Nd+3] | 3 | -18 | 0 | 0
CCN1CCN(Cc2ccc(C)cc2)CC1 | 0 | 5 | -12 | 9
CCCCn1c(C)c(C(=O)OCC)c2c(CN3CCOCC3)c(O)ccc21 | 34* | -59 | -32 | 33*
CN(C(=O)CNC(=O)OCc1ccccc1)c1ccc(Br)cc1C(=O)c1ccccc1Cl | 18* | -41 | -19 | 23*
CC(C)CN1CCN(Cc2ccc(C(F)(F)F)cc2)CC1CCO (stereo unspecified) | nt | -14 | -2 | nt
CCN1CCN(Cc2cc(C(C)(C)C)c(O)c(C(C)(C)C)c2)CC1 | 3 | 68* | 62* | -6
CCNC(=O)C1OC(n2cnc3c(N)ncnc32)C(O)C1O (stereo unspecified) | 138* | -98 | -25 | 127*
CCN(CCNc1ccc([N+](=O)[O-])c2cccnc12)S(=O)(=O)c1ccccc1 | 6 | 61* | 70* | -5
CC1(C)C2([N+](=O)[O-])CN3CN(C2)CC1([N+](=O)[O-])C3 | nt | -15 | 6 | -3
CC(C)(C)NCC(O)c1cc(Cl)c(N)c(Cl)c1 (stereo unspecified) | 1 | 97* | 88* | -11
Cc1ccc(OP(=O)(O)Oc2ccc(C)cc2)cc1 | 12 | -17 | -13 | 26*
C[C@@H]1O[C@@H](O[C@H]2C[C@@H](O)[C@]3(CO)[C@H]4[C@H](O)C[C@]5(C)[C@@H](C6=CC(=O)OC6)CC[C@]5(O)[C@@H]4CC[C@]3(O)C2)[C@H](O)[C@H](O)[C@H]1O | 22* | -79 | -22 | 34*
O=C(c1ccco1)c1cn(Cc2ccccc2)c2ccccc12 | 16 | -41 | -3 | 7
COC(=O)[C@@H]1C[C@H]1[C@@H](NP(=O)(c1ccccc1)c1ccccc1)c1ccccc1 | 4 | 4 | -11 | 6
CN1CCN(c2c(C#N)c(C(F)(F)F)nn2C)CC1 | nt | 3 | 11 | 4
